These results are taken from ChEMBL document CHEMBL4732224, “Structure activity refinement of phenylsulfonyl piperazines as antimalarials that block erythrocytic invasion” (Eur J Med Chem, 2021).

Data set [1] relates to Plasmodium falciparum. Put plainly: Antimalarial activity against Plasmodium falciparum 3D7 incubated for 72 hrs by LDH assay. The note with it: 3D7, 72 h. The class given is functional, organism-based. The procedure, abridged: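 Asexual blood-stage P. falciparum 3D7 parasites were cultured with compound for 72 h, and viability was read by lactate dehydrogenase (LDH) activity.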

The subject of data set [2] is HepG2. Put plainly: Cytotoxicity against human HePG2 cells assessed as growth inhibition after 48 hrs by Cell Titer-Glo assay. The class given is cell-based. The note with it: HepG2, 48 h.
Data set [3] in a line: Solubility of compound in PBS at pH 6.5 by nephelometric analysis. The class given is physicochemical.
The test system of data set [4] is Plasmodium falciparum. Put plainly: Antimalarial activity against asexual blood stage of chloroquine-resistant Plasmodium falciparum 7G8 assessed as reduction in cell viability after 72 hrs by EtBr staining based flow cytometric analysis. Type of data set: functional, organism-based. Conditions: 7G8, 72 h.
For data set [5], the system named is Plasmodium falciparum. Nature of the data set: Antimalarial activity against schizonts stage of Plasmodium falciparum D10 expressing GFP infected in human RBC assessed as reduction in merozoites invade to RBC at 4 times of EC90 concentration after 6 hrs by flow cytometric analysis. The class given is functional, organism-based. In general terms: In flow cytometry, cells or beads pass a laser one at a time.

Data set [6] deals with Plasmodium falciparum. Nature of the data set: Antimalarial activity against asexual blood stage of artemisinin-resistant Plasmodium falciparum Cam3.12539T cambodian isolate assessed as reduction in cell viability after 72 hrs by EtBr staining based flow cytometric analysis. The class given is functional, organism-based. The note with it: Cam3.12539T cambodian isolat.
In data set [7] the test system is Plasmodium falciparum. Put plainly: Antimalarial activity against Plasmodium falciparum NF54 late stage ([…]) expressing Pfs16-LUC-GFP assessed as growth inhibition by high content imaging assay. Type of data set: functional, organism-based.
In data set [8] the test system is Plasmodium falciparum. Put plainly: Antimalarial activity against asexual blood stage of Plasmodium falciparum 3D7 assessed as reduction in cell viability after 72 hrs by EtBr staining based flow cytometric analysis. The class given is functional, organism-based. Conditions: 3D7, 72 h.
For data set [9], the system named is Plasmodium falciparum. Put plainly: Antimalarial activity against schizonts stage of Plasmodium falciparum D10 expressing GFP infected in human RBC assessed as reduction in ring stage formation at 4 times of EC90 concentration after 6 hrs by flow cytometric analysis. Type of data set: functional, organism-based.
For data set [10], the system named is Plasmodium falciparum. Put plainly: Antimalarial activity against Plasmodium falciparum NF54 late stage ([…]) expressing Pfs16-LUC-GFP assessed as growth inhibition at 20 uM by high content imaging assay relative to control. Conditions: read-out: GI. Type of data set: functional.
The subject of data set [11] is Plasmodium falciparum. Put plainly: Antimalarial activity against Plasmodium falciparum NF54 early stage (1 to 3) expressing Pfs16-LUC-GFP assessed as growth inhibition at 20 uM by high content imaging assay relative to control. Type of data set: functional. Conditions: read-out: GI.
Data set [12] concerns Plasmodium knowlesi. Put plainly: Antimalarial activity against asexual blood stage of Plasmodium knowlesi YHI assessed as reduction in cell viability after 48 hrs by EtBr staining based flow cytometric analysis. The class given is functional, organism-based.
The test system of data set [13] is Plasmodium falciparum. Put plainly: Antimalarial activity against asexual blood stage of chloroquine-resistant Plasmodium falciparum Dd2 assessed as reduction in cell viability after 72 hrs by EtBr staining based flow cytometric analysis. The class given is functional, organism-based. Conditions: Dd2, 72 h.
Data set [14] deals with Plasmodium falciparum. Nature of the data set: Antimalarial activity against Plasmodium falciparum NF54 early stage (1 to 3) expressing Pfs16-LUC-GFP assessed as growth inhibition by high content imaging assay. Type of data set: functional, organism-based.
In data set [15] the test system is Plasmodium falciparum. Nature of the data set: Antimalarial activity against schizonts stage of Plasmodium falciparum D10 expressing PEXEL-Nluc infected in human RBC assessed as reduction in invasion at 5 times of EC90 concentration preincubated for 30 mins followed by compound wash out and measured after 24 hrs by luminometric method. Type of data set: functional, organism-based.

Data set [16] deals with Plasmodium falciparum. Put plainly: Antimalarial activity against asexual blood stage of Mefloquine-resistant Plasmodium falciparum W2mef assessed as reduction in cell viability after 72 hrs by EtBr staining based flow cytometric analysis. The class given is functional, organism-based.
Data set [17] in a line: Intrinsic clearance in mouse liver microsomes at 1 uM in presence of NADPH measured up to 60 mins by LC-MS analysis. Type of data set: ADME, Microsome. The note with it: read-out: CLH. (In general: Liver microsomes are a subcellular fraction often used to study metabolism.)
Data set [18] relates to Plasmodium falciparum. Nature of the data set: Antimalarial activity against asexual blood stages of Plasmodium falciparum 3D7 infected in human RBC by Live cell microscopic method. Type of data set: functional, organism-based. The note with it: 3D7, Erythrocyte.
A short description of data set [19]: Selectivity ratio of IC50 for antimalarial activity against asexual blood stage of chloroquine-resistant Plasmodium falciparum 7G8 to IC50 for antimalarial activity against asexual blood stage of Plasmodium falciparum 3D7. Type of data set: functional.

≈ marks a conversion by molar mass, not a printed value. Calls of active or inactive are those of the source. No cut-off for these calls is given here.

Usually EC50 stands for the concentration needed to bring the measured effect to its halfway point. In general, kinetic solubility refers to the concentration staying in solution when a stock, usually in DMSO, is diluted into the medium. For `C[C@@H](C(=O)N1CCCC1)N1CCN(S(=O)(=O)c2ccc(C(C)(C)C)cc2)CC1`, the 50% effective concentration (EC50) is 300 nM in data set [1] and above 40000 nM in [2]. The same molecule returned a solubility (kinetic) in data set [3] of 25 µM (≈ 10.2 µg/mL).
`C[C@@H](C(=O)N1CCC(F)(F)CC1)N1CCN(S(=O)(=O)c2ccc(C(C)(C)C)cc2)CC1`: the EC50 in data set [4] is 110 nM; in data set [6], 80 nM; in [7], above 10000 nM; in data set [8], 50 nM; in [1] it was 200 nM; in data set [12] it was 260 nM. Besides, the concentration giving a half-maximal response (EC50) was 110 nM in data set [13], above 10000 nM in data set [14], above 40000 nM in [2] and 90 nM in data set [16]. Moreover, the result in data set [5], in [9] and in [15] was Active. The figures for the inhibition of growth at 20 µM in [10] and in data set [11] were 47% and 59%, respectively.
For the molecule `C[C@@H](C(=O)N1CCc2ccccc2C1(C)C)N1CCN(S(=O)(=O)c2ccc(C(C)(C)C)cc2)CC1`, the concentration for a half-maximal effect (EC50) in data set [4] was 30 nM; in data set [6] it was 20 nM; in data set [7] it was above 10000 nM; in data set [8] it was 10 nM; in data set [1] it was 110 nM; in data set [12], 90 nM. The EC50 in data set [13] was 60 nM; in data set [14] it was above 10000 nM; in data set [2] it was 26000 nM; in [16], 40 nM. Besides, the result in data set [5], in [9] and in [15] was Active. For the same molecule, the inhibition of growth at 20 µM is 59% in data set [10] and 79% in [11].
`CC(C(=O)N1CCCC1)N1CCN(S(=O)(=O)c2ccc(C(C)(C)C)cc2)CC1` (stereo unspecified): the CLint scaled at 1 µM in data set [17] is above 2100 mL/min/kg. The 50% effective concentration (EC50) in [1] was 690 nM; in data set [2], above 40000 nM; in data set [18] it was 900 nM.
With `C[C@@H](C(=O)N1CC2CC2C1)N1CCN(S(=O)(=O)c2ccc(C(C)(C)C)cc2)CC1` (stereo partly specified), the half-maximal effective concentration (EC50) was 80 nM in [4]; 60 nM in data set [6]; above 10000 nM in [7]; 30 nM in [8]; 130 nM in data set [1]; 140 nM in [12]. Further, the concentration giving a half-maximal response (EC50) in data set [13] is 70 nM; in data set [14], above 10000 nM; in data set [2], above 40000 nM; in [16], 60 nM. The outcome in data set [5], in data set [9] and in data set [15] was Active. Also, the inhibition of growth at 20 µM came to 36% in data set [10] and 44% in data set [11].
Regarding `C[C@@H](C(=O)N1CCCCC1)N1CCN(S(=O)(=O)c2ccc(C(C)(C)C)cc2)CC1`, the concentration giving a half-maximal response (EC50) is 5100 nM in data set [4]; 1300 nM in data set [6]; above 10000 nM in [7]; 610 nM in [8]; 200 nM in data set [1]; 1300 nM in [12]. Also, the EC50 in [13] is 860 nM; in data set [14] it was above 10000 nM; in [2], above 40000 nM; in [16] it was 490 nM. The result in [5], in data set [9] and in data set [15] was Active. Moreover, the Ratio IC50 in data set [19] was found to be 8. In addition, the inhibition of growth at 20 µM in data set [10] worked out at 41%; in data set [11], 49%.
On to `CC(C(=O)N1CCc2ccccc2C1(C)C)N1CCN(S(=O)(=O)c2ccc(C(C)(C)C)cc2)CC1` (stereo unspecified), for which, in [17], the microsomal CLint at 1 µM was above 866 µL/min/mg. The EC50 in [1] was 180 nM; in data set [2], 31000 nM. The same molecule had a solubility (kinetic) in data set [3] below 1.6 µM.
For the molecule `C[C@@H](C(=O)N1CCCC1)N1CCN(S(=O)(=O)c2ccc([Si](C)(C)C)cc2)CC1`, the microsomal CLint at 1 µM in [17] is above 866 µL/min/mg. The EC50 in data set [1] is 490 nM; in data set [2], above 40000 nM.
As to `CCN(CC)CCCC(C)Nc1ccnc2cc(Cl)ccc12` (stereo unspecified) [CHLOROQUINE], the concentration giving a half-maximal response (EC50) in data set [4] was 320 nM; in data set [6] it was 560 nM; in [7] it was above 10000 nM; in data set [8], 4 nM; in data set [1], 21000 nM; in data set [12], 10 nM. Also, the EC50 amounted to 580 nM in data set [13], 97 nM in [14] and 250 nM in data set [16]. In data set [10], the inhibition of growth at 20 µM turned out to be 99%.
With `CC(C(=O)N1CCCC1)C1CCN(S(=O)(=O)c2ccc(C(C)(C)C)cc2)CC1` (stereo unspecified), the microsomal CLint at 1 µM in data set [17] came to 532 µL/min/mg. In addition, the concentration for a half-maximal effect (EC50) was above 10000 nM in data set [1] and above 40000 nM in data set [2].
Regarding `CC(C(=O)N1CCCC1)N1[C@@H]2CC[C@H]1CN(S(=O)(=O)c1ccc(C(C)(C)C)cc1)C2` (stereo partly specified), the microsomal CLint at 1 µM in data set [17] was 473 µL/min/mg. Also, the EC50 in data set [1] is 920 nM; in data set [2], above 40000 nM.
